# Data taken from the RNAGym collection of RNA variant scans (doi:10.1126/science.aae0568).
# Fewer inactive variants are shown than the library holds.
# B1: tRNA (parent)
# chain: GUUCCGUUGGCGUAAUGGUAACGCGUCUCCCUCCUAAGGAGAAGACUGCGGGUUCGAGUCCCGUACGGAACG
# Variants of: B1
# Assay: yeast fitness relative to wild type (ratio to wild type); higher = fitter; tRNA-Arg(CCU), competitive growth, 37 C, YPD
# In short: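 For this measurement, the tRNA-Arg(CCU) gene was varied by chemical synthesis at a 3% per-site mutation rate across 69 sites, and each variant was placed at the native genomic locus in Saccharomyces cerevisiae. The pooled strains went through a 24-hour competition in YPD at 37°C in six parallel replicates, with amplicons from start and end populations read by 100-nucleotide paired-end sequencing. Darwinian fitness relative to wild type followed from the change in each genotype's frequency. Genotypes needed ≥ 100 starting reads, and estimates < 0.5 were set to 0.5.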
row,Variant,yeast fitness
1,C5U C29G G63A,≤ 0.5
2,C5U G17A A20G C55A G67A A70G,≤ 0.5
3,C5U C27U A37C C60A C66U,≤ 0.5
4,C5U G25A A40C,≤ 0.5
5,C5U G41A A42C G50C A70G,0.535
6,C5U G10A C34U G68U A69U,0.505
7,C5U G38C A42C G63A,≤ 0.5
8,C5U C46G G68U,≤ 0.5
9,C5U G12C A40C G56C,≤ 0.5
10,C5U C27A G63C,≤ 0.5
11,C5U C34U A65U,0.565
12,C5U C29G G44A A57U,≤ 0.5
13,C5U C22U C31G C33G C34U G68A,≤ 0.5
14,C5U G6C G39A A45U C46G A57C,≤ 0.5
15,C5U C34A G44C C62U,0.723
16,C5U G6C A21C A42U C46U C66U,≤ 0.5
17,C5U G9A C34A,0.704
18,C5U G17A A21G A37G G39C G44C C46A U54C A65C,≤ 0.5
19,C5U C31G G56C,0.527
20,C5U C30G C31A G63C,≤ 0.5
21,C5U C30U C34G G38C A65C,≤ 0.5
22,C5U G9A U13A,0.882
23,C5U C24G C30G A36U C55U A69C,≤ 0.5
24,C5U C24A C33U U47C G63A G67U,0.718

row,Variant,yeast fitness
1,C5U G17C U26G,0.511
2,C5U G12A A15U G63A A70U,≤ 0.5
3,C5U C60A C62G,≤ 0.5
4,C5U G9A C62U,0.995
5,C5U C33U A69C,0.556
6,C5U C33A A36C A37C A43G,≤ 0.5
7,C5U C22U A37U G67A,≤ 0.5
8,C5U C24G A40C A69C,0.522
9,C5U C34A G63A,≤ 0.5
10,C5U C24G,0.571
11,C5U C46A,1
12,C5U C46U,1.07
13,C5U C24G A42C U53G,≤ 0.5
14,C5U C34U C49U U53C G67U,≤ 0.5
15,C5U C22U,0.792
16,C5U C29A U35G C46U U54G,≤ 0.5
17,C5U C29A,0.569
18,C5U C29U,0.867
19,C5U G9A A21G C55U,≤ 0.5
20,C5U G9A A65G,0.736
21,C5U C29A A45C,0.669
22,C5U G10A C27G U35G G44A,≤ 0.5
23,C5U G10A A21G A40U,≤ 0.5
24,C5U C27G C31G,0.679

row,Variant,yeast fitness
1,C5U C55A G68C,≤ 0.5
2,C5U C34U C49G G52C C55U C62G,≤ 0.5
3,C5U G10C A21U C22U U32C C46U C61G,≤ 0.5
4,C5U C29G A57G,0.655
5,C5U G17C,0.721
6,C5U C30A A65C,0.703
7,C5U C27G G38U,≤ 0.5
8,C5U C22U C33U A37G,≤ 0.5
9,C5U C66U,0.877
10,C5U G39C U59A C60G,≤ 0.5
11,C5U G38C G39C A40G G44A C46G G52A U59G,≤ 0.5
12,C5U G10A A40C G50A,≤ 0.5
13,C5U C49U U64A,≤ 0.5
14,C5U C62G G63C A65U,≤ 0.5
15,C5U G10A C62G C66G,≤ 0.5
16,C5U G25C,0.997
17,C5U G25A,0.891
18,C5U C27G U32A,0.561
19,C5U G10A C27G A57G,0.541
20,C5U G9A G10C G12A G25A C33G G39A,≤ 0.5
21,C5U C31A C34A A36G,≤ 0.5
22,C5U C31G C33G,0.579
23,C5U C22U A37U,0.535
24,C5U G38A A42G,0.605

row,Variant,yeast fitness
1,C5U C31G U32C A37C G50C A69C,≤ 0.5
2,C5U C34G C55A G63C,≤ 0.5
3,C5U C31U C33U C34G A40C G63A,≤ 0.5
4,C5U G12C A21C C24A G41C U53A,≤ 0.5
5,C5U C31G G51C,0.572
6,C5U G12C U19A,≤ 0.5
7,C5U G9A G67A,1.05
8,C5U C55A C61G,≤ 0.5
9,C5U C30U G44C G67C,≤ 0.5
10,C5U G17A C29U G52C C55G A69U,≤ 0.5
11,C5U C22U C27U A42G G48A C55A C60A A70U,≤ 0.5
12,C5U C27G C33G G41C C61A,≤ 0.5
13,C5U C55U G56C,0.746
14,C5U G12A A14G A57U,≤ 0.5
15,C5U C22U A36G,0.749
16,C5U G10A C22U A40G G56C C66A,≤ 0.5
17,C5U G6A A15U C31U U32C G67C,≤ 0.5
18,C5U G41A C49U A65G C66U,≤ 0.5
19,C5U C30G G56C,≤ 0.5
20,C5U G18C U28C G63A,≤ 0.5
21,C5U C31U G48C,0.682
22,C5U G9A C31A A57C C66A A69U,≤ 0.5
23,C5U C31G A45U C62U,0.629
24,C5U G17A C33A C49U C66U,≤ 0.5

row,Variant,yeast fitness
1,C5U C29G C30A U64G A69C,≤ 0.5
2,C5U C27G G39C G52A,≤ 0.5
3,C5U G12C A43G G56A,≤ 0.5
4,C5U G9A A20G,0.663
5,C5U G17C C30G,≤ 0.5
6,C5U C29G C33U,≤ 0.5
7,C5U G10A G38C,≤ 0.5
8,C5U G10A C27G,≤ 0.5
9,C5U C31G G48C G58A,≤ 0.5
10,C5U C22U C31U C49A U59C,≤ 0.5
11,C5U G17C G18C C60G C61G,≤ 0.5
12,C5U C61A C66A,≤ 0.5
13,C5U G23A U35A,≤ 0.5
14,C5U G6A C22U G25C,≤ 0.5
15,C5U C33U A45C C46G A69U,≤ 0.5
16,C5U C31G,0.918
17,C5U G25C C49A G56C C62G,≤ 0.5
18,C5U G41A A70C,0.695
19,C5U G23A C62G,0.538
20,C5U G6C A20U A45U,≤ 0.5
21,C5U C29G G68A,≤ 0.5
22,C5U C46G C49G,0.527
23,C5U G9A C61U,0.732
24,C5U G17C C24G G38C U54C,≤ 0.5

row,Variant,yeast fitness
1,C5U G38C C46U C60U,≤ 0.5
2,C5U G9C A42G,0.626
3,C5U G17A C46U G58A G63A U64A,≤ 0.5
4,C5U G23A A36G,0.618
5,C5U G39A G51U G58C,≤ 0.5
6,C5U C24A C27G C61A C66G,0.624
7,C5U C33U C61U,0.632
8,C5U C34A U53A A57U A65U,≤ 0.5
9,C5U G39A C55U,0.614
10,C5U C24U C46G A65C,0.537
11,C5U C24U G44C C60A,0.527
12,C5U C46G G52C C62G C66U,≤ 0.5
13,C5U C31G A40G A45G C46G G48A,≤ 0.5
14,C5U G10C A21U C22U C27U U32C C46U C61G,≤ 0.5
15,C5U C62G,0.702
16,C5U C62A,0.649
17,C5U C33G C46A C66A,≤ 0.5
18,C5U C34G A45U,0.534
19,C5U C34G A45C C66G,≤ 0.5
20,C5U G17U A70U,≤ 0.5
21,C5U G9C A36U C60G,≤ 0.5
22,C5U C49U C61A,≤ 0.5
23,C5U C29U A45C C60A,≤ 0.5
24,C5U G9C A15C G38C C49G G68C,≤ 0.5

row,Variant,yeast fitness
1,C5U C22U G44C,0.73
2,C5U C33U A37C A42U U47C G52A U54C G67A,≤ 0.5
3,C5U C22G U28A C31G C55A G68C,0.542
4,C5U G6C A36C G48C C62U,0.546
5,C5U C24U A42C A57U C62A,≤ 0.5
6,C5U C27G C31G G44C A45G,≤ 0.5
7,C5U C22U C24A G56C U59G,≤ 0.5
8,C5U C29U A69U,0.72
9,C5U G10A A20G A36U A43C,≤ 0.5
10,C5U C31U G50A U54C C55G,≤ 0.5
11,C5U G18C C22A U54A A65G,≤ 0.5
12,C5U C27G,0.61
13,C5U C27A,0.817
14,C5U G12C A21C C24A G41C G50A U53A,≤ 0.5
15,C5U C33G A36U,≤ 0.5
16,C5U G18C A65U,0.601
17,C5U G17C U26G G67A,0.565
18,C5U C22U C66U,≤ 0.5
19,C5U G23A,0.742
20,C5U G23C,0.644
21,C5U G6C A14G,≤ 0.5
22,C5U C22U C33U U53A,≤ 0.5
23,C5U C46U C55G U64A,0.638
